RanGTP-Imp inh: disruptors of Ran-importin-beta complex formation – biochemical, FRET, CFP-Ran, YFP-importin-beta, homogeneous, primary screen; AID 2216; cell-free CFP-Ran/YFP-importin-beta FRET ratio; inhibition, % (test concentration not listed); 300,000 tested, 1.1% active;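 active = more than half of the replicate wells show a fall in the fluorescence ratio signal beyond about 16%, limit read from the data, passing the limit was not always enough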;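 note: 0% = DMSO wells and 100% = Ran loaded with GDP instead of GTP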
EBV gp42 inh: blocks Epstein-Barr virus glycoprotein 42 binding | 220,000 tested, 0.42% active | inhibition, % (tested at 21.74 µM) | Fluorescence polarization binding assay, mP read-out | Q1HVG2; in the data active = inhibition above about 50%
Target sequence (Q1HVG2 whole entry, looked up): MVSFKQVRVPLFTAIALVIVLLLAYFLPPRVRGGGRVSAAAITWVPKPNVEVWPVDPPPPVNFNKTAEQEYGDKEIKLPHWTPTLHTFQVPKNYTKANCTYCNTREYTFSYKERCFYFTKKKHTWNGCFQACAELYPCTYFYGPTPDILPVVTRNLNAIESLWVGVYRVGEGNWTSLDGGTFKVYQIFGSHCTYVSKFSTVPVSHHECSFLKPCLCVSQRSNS
MEX-5 binding: C. elegans MEX-5 TCR-2 RNA binding activity; AID 1832; 300,000 tested, 0.38% active; activity score (negative = inhibition of binding), % at 10 µM; MEX-5/FITC-TCR2 RNA binding, fluorescence polarization; active compounds read low;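 active = inhibition past about -25% in most replicates, and total fluorescence under double the plate's negative control median, limit read from the data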;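 note: 0% = DMSO and -100% = 5 µM competing unlabeled TCR2 RNA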
Runt-CBFb FRET: blocks binding of human RUNX1 Runt domain to CBFb; Q01196+Q13951; 220,000 tested, 0.46% active; Cerulean-Runt/Venus-CBFb FRET ratio 530/480, 1 h; AID 1496; inhibition, % at 20 µM;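 active = inhibition over about 50% at 20 µM in the single-dose screen, limit read from the data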;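 note: 0% = DMSO wells and 100% = excess unlabeled CBFb competitor control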
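test system = Cerulean-tagged RUNX1 Runt domain (FRET donor) fusion protein | reagent = Venus-CBFb binding partner, 100 nM | incubation = protein complex preformed 1 h, compound exposure 1 h, room temperature, dark | detection = FRET fluorescence | read-out basis = loss of energy transfer signal | controls = 5 µM unlabeled CBFb as full-inhibition high control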
Runt-SMMHC FRET: Runt domain-CBFb-SMMHC interaction inhibition; Q01196+Q13951; inhibition, % at 20 µM; 220,000 tested, 0.74% active; Cerulean-Runt/Venus-CBFb-SMMHC FRET ratio 530/480, 1 h; AID 1434;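 active = mean inhibition across duplicate retests at 20 µM reaching about 50%, limit read from the data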;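 note: 0% = DMSO wells and 100% = wells with excess untagged CBFb-SMMHC; inhibitors lower the FRET ratio by blocking Runt binding to CBFb-SMMHC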
LANA-H2A inh: blocks KSHV LANA binding to histone H2A/H2B | Q9QR71 | cell-free LANA-H2A/H2B peptide, fluorescence polarization | inhibition, % (test concentration not listed) | 320,000 tested, 0.6% active; in the data active = inhibition mostly above about 10%, no sharp cut-off; inactive = mostly below about 6.7%
An asterisk follows results filed as active; u = inconclusive; x = not tested or not shown. Hits are enriched below; roughly 2.4% of the tested compounds scored in any of these assays.

SMILES	RanGTP-Imp inh	EBV gp42 inh	MEX-5 binding	Runt-CBFb FRET	Runt-SMMHC FRET	LANA-H2A inh
CCOC(=O)[C@@H]1[C@H]2COc3ccc(Br)cc3[C@@H]2N2C(=O)N(c3cccc(F)c3)C(=O)[C@]12C	-2.0	x	-0.2	x	x	-0.3
N#CC1=C(N)SC(N)=C(C#N)C1c1ccc([N+](=O)[O-])cc1	-2.0	-17.5	-1.2	41.0	41.0	-3.3
COc1ccc(OCCn2cc(/C=C(\C#N)C(=O)NCc3ccco3)c3ccccc32)cc1	71.2*	-20.9	-4.7	-20.7	85.5*	2.1
COc1ccc(S(=O)(=O)NCCc2cn3nc(C)c(C)nc3n2)cc1C	11.0	x	-3.3	x	x	2.4
O=[N+]([O-])c1ccc(Sc2cccc3cccnc23)c2cccnc12	2.9	62.0*	-14.4	6.3	-1.5	-3.6
COc1cccc(CCNC(=O)CC2C(=O)NCCN2CC(C)(C)C)c1 (configuration not stated)	-2.2	5.4	0.5	1.3	1.9	17.3*
C=CC[C@H](CC(=O)N[C@H](CO)Cc1ccccc1)C(=O)N[C@H](COC(=O)[C@@H](CC=C)CC(=O)OC(C)(C)C)Cc1c[nH]c2ccccc12	x	x	x	x	x	-2.5
Cc1ccc(N2C(=O)C3C(C(=O)c4ccccc4)=NN(c4ccccc4)C3C2=O)cc1 (configuration not stated)	-113.5	52.8*	u	-248.6	-42.8	x
O=C(CN1CCN(c2ccccc2F)CC1)NCc1ccccc1	2.5	x	1.6	x	x	32.9*
COC(=O)C(Cc1ccccc1)NS(=O)(=O)c1ccccc1Br (configuration not stated)	-0.8	-29.6	-0.6	1.0	-2.9	1.3
COC(=O)CCC(=O)OC1(C)C(=O)C=C2C=C(C3CC3)N(c3ccc(CO)cc3)C=C2C1=O (configuration not stated)	2.4	x	-36.4*	x	x	2.3
C=CCC[C@H](Cc1ccc(F)cc1)C(=O)O[C@H](CNC(=O)[C@@H](CC=C)CC(=O)N(CCO)Cc1ccccc1)c1ccccc1	x	x	x	x	x	71.3*
O=C(C1=C(O)C(=O)N(CCN2CCOCC2)C1c1ccccn1)c1cccs1 (configuration not stated)	25.6*	-10.4	-3.7	12.5	12.9	-0.9
CCN1CCN(C2=CC3=CC(=C(C#N)C#N)CCC3CC2)CC1 (configuration not stated)	x	-250.8	x	-114.7	86.2*	x
CN1CCc2c(sc3nc(NN)n(Cc4ccccc4)c(=O)c23)C1	6.1	-10.6	1.4	1.8	7.6	-10.2
CCN(c1ccccc1)S(=O)(=O)c1nnc(NC(=O)c2ccccc2OC)s1	18.9*	x	3.2	x	x	1.8
Cc1cc(Nc2ccccc2)nn1C(=O)c1ccc(Br)cc1	5.1	-24.7	-2.0	-0.8	-0.7	1.9
O=C(CCNC(=O)c1ccccc1Cl)Nc1cccc(S(=O)(=O)N2CCCC2)c1	x	x	x	x	x	7.2
COc1cccc(C2C3CN(C)CC=C3C(C#N)=C(N)C2(C#N)C#N)c1OC (configuration not stated)	38.7*	77.5*	-66.6*	74.0*	61.5*	4.9
COc1ccc(CCc2nnc(NS(C)(=O)=O)s2)cc1	27.4*	x	0.0	x	x	-21.0
COc1ccccc1C(=O)NCCCN1CCCC1=O	2.3	-22.6	1.6	0.0	-5.8	-1.2
O=C1CC(c2ccc(Cl)cc2)c2c(O)cc(O)cc2O1 (configuration not stated)	-2.8	x	2.4	x	x	4.2
C[C@H](CO)N1C[C@H](C)[C@@H](CN(C)C(=O)Nc2ccc(C(F)(F)F)cc2)Oc2ccc(NC(=O)Nc3ccccc3)cc2C1=O	x	x	x	x	x	143.2*
OCCC1CN(Cc2c(F)cccc2Cl)CCN1C1CCCCC1 (configuration not stated)	4.4	0.7	1.8	0.2	-0.5	-3.2
Cc1nc(NC(=O)c2ccccc2)sc1-c1csc(Nc2ccc(C(=O)O)cc2)n1	-6.7	70.8*	-2.7	12.0	-5.1	x
SMILES	RanGTP-Imp inh	EBV gp42 inh	MEX-5 binding	Runt-CBFb FRET	Runt-SMMHC FRET	LANA-H2A inh
C=CC(C)N1C(=O)S/C(=C\c2ccc(N3CCOCC3)cc2C)C1=O (configuration not stated)	9.4	-33.2	-1.4	-20.1	-38.1	5.2
COc1ccc(N2CSC3=C(C#N)C(c4cccc(OC)c4OC)CC(=O)N3C2)cc1 (configuration not stated)	2.3	-41.4	2.8	14.8	32.9	-1.1
CCCCC[C@@H]1C=C(C(=O)O)[C@H](c2ccc(Cl)c(Cl)c2)N1S(=O)(=O)c1ccc(C)cc1	x	x	x	x	x	120.0*
COc1ccc(/C=N/NC(=O)CCN2CCN(c3ccccc3)CC2)c(OC)c1OC	1.5	3.9	3.0	1.3	3.4	-1.9
COC(=O)c1ccccc1-c1c2ccc(=N)cc-2oc2cc(N)ccc12	x	x	x	x	x	192.2*
O=C(c1cccn2c(=O)c3ccc(Cl)cc3nc12)N1CCN(Cc2ccc3c(c2)OCO3)CC1	11.1	0.2	-0.9	1.8	7.7	-0.9
Cn1ccnc1SCC(=O)c1ccc2ccccc2c1	2.3	-44.0	-2.6	5.7	1.1	-1.4

Source: PubChem (several laboratories)
